Consider five compounds from ChEMBL document CHEMBL1240504, “Synthesis of substituted thieno[2,3-d]pyrimidine-2,4-dithiones and their S-glycoside analogues as potential antiviral and antibacterial agents” (Eur J Med Chem, 2010).

Converted amounts (≈) assume the structure as drawn. Some results are limits rather than exact numbers.

In data set [1] the test system is Human alphaherpesvirus 1. Briefly: Antiviral activity against HSV1 infected in african green monkey Vero cells after 6 hrs by plaque reduction assay. Also noted: scale not given: the % may be the effect or the level left. It is filed as functional. Put shortly: (§1)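 Modified plaque reduction in 96-well trays with no thickening overlay. Compounds dissolved in DMSO and diluted into medium, then serially diluted and added in triplicate to confluent Vero monolayers. Titred HSV-1 added in medium with 10% calf serum. Incubated 6 h at 37 °C, 5% CO2. Cells fixed with 3.7% formaldehyde and examined visually. The end-point concentration was taken from the dilution series.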

Data set [2] deals with Human alphaherpesvirus 1. The experiment in a line: Antiviral activity against HSV1 infected in african green monkey Vero cells assessed as minimum antiviral concentration after 6 hrs. It is filed as functional. Put shortly: as §1
A further data set relates to Vero. Briefly: Cytotoxicity against african green monkey Vero cells assessed as loss of monolayer present around the plaques. The note with it: Chlorocebus sabaeus. It counts as cell-based. Put shortly:
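Vero monolayers in serial-dilution trays with HSV-1, run in triplicate, 6 h at 37 °C, 5% CO2. Cells fixed with 3.7% formaldehyde and examined visually. IC50 is the concentration giving about 50% loss of the monolayer around HSV-1 plaques.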

Data set [3] deals with Human immunodeficiency virus 1. Briefly: Antiviral activity against HIV1 infected in human CEM cells assessed as protection against virus-induced cytopathic effect after 6 days by XTT assay. As to conditions: Human immunodeficiency virus 1, CCRF-CEM, 144 h. It is filed as functional, organism-based. Put shortly:
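CEM T4 lymphocytes received serially diluted compounds (DMSO stock diluted 1:100 in medium, 1:200 final dilution), then HIV-1. Incubated 6 days at 37 °C, 5% CO2. Formazan read spectrophotometrically after XTT, with microscopic check for viable cells. EC50 is the concentration giving 50% protection against the HIV cytopathic effect. AZT-treated wells served as positive control.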

The next data set concerns CCRF-CEM. Briefly: Cytotoxicity against […] human CEM cells after 6 days by XTT assay. It counts as cell-based. As to conditions: 144 h. In short, it runs like this: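 Uninfected CEM cultures given serial compound dilutions (DMSO, 1:200 final dilution). Incubated 6 days at 37 °C, 5% CO2, then read by XTT formazan. IC50 is the molar concentration causing 50% inhibition of cell growth.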

The nature of data set [4]: Therapeutic index, ratio of IC50 for human CEM cells to EC50 for HIV1. It is filed as cell-based, CCRF-CEM. As to conditions: read-out: Ratio IC50/EC50. Put shortly:
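CEM T4 lymphocytes, with or without HIV-1, were incubated with serially diluted compounds (DMSO solution diluted 1:100 in medium; 1:200 final dilution after cells and virus were added) at 37 °C in 5% CO2 for 6 days. Controls were untreated and AZT-treated. Read-out was XTT formazan, measured spectrophotometrically plus microscopy. EC50 is 50% protection from cytopathic effect; IC50 is 50% growth inhibition in uninfected cultures.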

Data set [5] relates to Escherichia coli. Briefly: Antibacterial activity against Escherichia coli MTCC 41 after 12 to 16 hrs by turbidity assay. It is filed as functional. In short, it runs like this:
(§2)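 Broth dilution MIC in LB broth. Tubes inoculated, incubated 12–16 h and scored by eye for turbidity (growth) versus clear (no growth).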

The subject of data set [6] is Escherichia coli. Briefly: Antibacterial activity against Escherichia coli MTCC 41 at 128 mg/ml after 16 hrs by disk diffusion test. As to conditions: MTCC 41, 16 h, read-out: IZ. It is filed as functional. Also on record: dose or concentration left out as unconfirmed.
Data set [7] has as its system Escherichia coli. The experiment in a line: Antibacterial activity against Escherichia coli MTCC 41 at 64 mg/ml after 16 hrs by disk diffusion test. It counts as functional. Also noted: dose or concentration left out as unconfirmed. The note with it: MTCC 41, 16 h, read-out: IZ.
For data set [8], the system named is Staphylococcus aureus. The experiment in a line: Antibacterial activity against Staphylococcus aureus MTCC 1144 after 12 to 16 hrs by turbidity assay. It counts as functional. Put shortly:
as §2

In data set [9] the test system is Staphylococcus aureus. The experiment in a line: Antibacterial activity against Staphylococcus aureus MTCC 1144 at 128 mg/ml after 16 hrs by disk diffusion test. It counts as functional. Also noted: dose or concentration left out as unconfirmed. As to conditions: MTCC 1144, 16 h, read-out: IZ. In general terms: In agar diffusion tests the substance spreads into inoculated agar from a disc or well.

Data set [10] has as its system Staphylococcus aureus. The experiment in a line: Antibacterial activity against Staphylococcus aureus MTCC 1144 at 64 mg/ml after 16 hrs by disk diffusion test. It counts as functional. The note with it: MTCC 1144, 16 h, read-out: IZ. Put shortly: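 Disk diffusion (zone of inhibition). Bacterial isolate spread evenly over an agar plate. A filter disk carrying a known amount of compound was placed on the surface and the compound left to diffuse. The inhibition zone in the lawn was read after 16 h incubation.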

In data set [11] the test system is Pseudomonas putida. The experiment in a line: Antibacterial activity against ampicillin-resistant Pseudomonas putida MTCC 1072 after 12 to 16 hrs by turbidity assay. It counts as functional. In short, it runs like this:
as §2

Data set [12] relates to Pseudomonas putida. Briefly: Antibacterial activity against ampicillin-resistant Pseudomonas putida MTCC 1072 at 128 mg/ml after 16 hrs by disk diffusion test. It counts as functional. Also noted: dose or concentration left out as unconfirmed. The note with it: MTCC 1072, 16 h, read-out: IZ.
For data set [13], the system named is Pseudomonas putida. The experiment in a line: Antibacterial activity against ampicillin-resistant Pseudomonas putida MTCC 1072 at 64 mg/ml after 16 hrs by disk diffusion test. It is filed as functional. Also on record: dose or concentration left out as unconfirmed. The note with it: MTCC 1072, 16 h, read-out: IZ.

On to `OC[C@H]1O[C@@H](Sc2nc3sc4c(c3c(=S)[nH]2)CCCC4)[C@@H](O)[C@@H]1O`, for which the Activity with Human alphaherpesvirus 1 [1] came to 30%. Besides, in the data set with Human alphaherpesvirus 1 [2], the MAC came to 0.29 µM. Further, the IC50 (commonly the point on the concentration scale where inhibition reaches its midpoint) with Vero is > 1.7 µM; in the data set with CCRF-CEM, > 100 µM. For the same compound, the EC50 (usually the concentration that produces a half-maximal response) in [3] was > 100 µM. The selectivity ratio in [4] was > 1. Besides, the MIC (commonly the lowest concentration found to suppress growth) was 128 µg/mL (≈ 331 µM) against Escherichia coli [5], > 128 µg/mL in the data set with Staphylococcus aureus [8] and 64 µg/mL (≈ 166 µM) against Pseudomonas putida [11]. The zone of inhibition in the data set with Escherichia coli [6] is > 3 mm; with Escherichia coli [7], > 2 mm; in the data set on Staphylococcus aureus [9], > 2 mm; in the data set on Pseudomonas putida [12] it was > 3 mm; in the data set on Pseudomonas putida [13], > 3 mm. Also, the zone of inhibition at 64000 µg/mL with Staphylococcus aureus [10] was > 2 mm.

With `OC[C@H]1O[C@@H](Sc2nc3sc4c(c3c(=S)[nH]2)CCCCC4)[C@@H](O)[C@@H]1O`, the Activity with Human alphaherpesvirus 1 [1] is reported as 24%. In the data set on Human alphaherpesvirus 1 [2], the MAC worked out at 0.21 µM. Also, the IC50 is > 1.46 µM in the data set with Vero and > 100 µM in the data set on CCRF-CEM. Further, the concentration giving a half-maximal response (EC50) in [3] is > 100 µM. In addition, the selectivity ratio in data set [4] is > 1. Besides, the MIC in the data set with Escherichia coli [5], in the data set with Staphylococcus aureus [8] and against Pseudomonas putida [11] was 128 µg/mL (≈ 320 µM) in each case. Moreover, the zone of inhibition is > 3 mm with Escherichia coli [6]; > 2 mm with Escherichia coli [7]; > 3 mm with Staphylococcus aureus [9]; > 3 mm in the data set on Pseudomonas putida [12]; > 2 mm in the data set on Pseudomonas putida [13]. Further, the zone of inhibition at 64000 µg/mL with Staphylococcus aureus [10] is > 2 mm.

For `CC(=O)OC[C@H]1O[C@@H](Sc2nc3sc4c(c3c(=S)[nH]2)CCCC4)[C@H](OC(C)=O)[C@@H](OC(C)=O)[C@@H]1OC(C)=O`, the Activity with Human alphaherpesvirus 1 [1] was 0%. Also, the figures for the concentration for half-maximal inhibition (IC50) in the data set on Vero and with CCRF-CEM were 0.56 µM and > 100 µM, respectively. In data set [3], the concentration giving a half-maximal response (EC50) was > 100 µM. Moreover, in [4], the selectivity ratio was > 1. Further, the MIC against Escherichia coli [5], against Staphylococcus aureus [8] and against Pseudomonas putida [11] was > 128 µg/mL each time. Further, the zone of inhibition in the data set with Escherichia coli [6] was > 2 mm; with Escherichia coli [7], < 1 mm; in the data set on Staphylococcus aureus [9] it was < 1 mm; with Pseudomonas putida [12], > 2 mm; with Pseudomonas putida [13] it was > 2 mm. Besides, the zone of inhibition at 64000 µg/mL with Staphylococcus aureus [10] was < 1 mm.

For `OC[C@H]1O[C@@H](Sc2nc3sc4c(c3c(=S)[nH]2)CCCC4)[C@H](O)[C@@H](O)[C@@H]1O`, the Activity in the data set on Human alphaherpesvirus 1 [1] worked out at 0%. In addition, the concentration for half-maximal inhibition (IC50) in the data set on Vero is 0.61 µM; with CCRF-CEM it was > 100 µM. Besides, in data set [3], the concentration for a half-maximal effect (EC50) is > 100 µM. In [4], the selectivity ratio was > 1. Also, the MIC is > 128 µg/mL with Escherichia coli [5], > 128 µg/mL in the data set with Staphylococcus aureus [8] and 128 µg/mL (≈ 307 µM) against Pseudomonas putida [11]. Also, the zone of inhibition with Escherichia coli [6] is < 1 mm; in the data set on Escherichia coli [7] it was < 1 mm; with Staphylococcus aureus [9] it was < 1 mm; with Pseudomonas putida [12], > 3 mm; in the data set on Pseudomonas putida [13] it was < 1 mm. Moreover, the zone of inhibition at 64000 µg/mL in the data set on Staphylococcus aureus [10] is < 1 mm.

Consider `C[C@@]1(CO)[C@H](O)CC[C@@]2(C)[C@H]1CC[C@H]1C[C@@H]3C[C@@]12CC[C@]3(O)CO` [APHIDICOLIN], for which the Activity in the data set on Human alphaherpesvirus 1 [1] is on record as 100%. Besides, in the data set on Human alphaherpesvirus 1 [2], the MAC amounted to 0.02 µM. Further, the concentration for half-maximal inhibition (IC50) with Vero was determined as 0.58 µM.
